Source: ChEMBL document CHEMBL4393700, “Novel resveratrol-based flavonol derivatives: Synthesis and anti-inflammatory activity in vitro and in vivo” (Eur J Med Chem, 2019)
Activity calls are given as the source filed them. No cut-off for these calls is given here.

Experiments:
RAW264.7 [1] = experiment: Antiinflammatory activity in mouse RAW264.7 cells assessed as inhibition of LPS-induced NO production at 10 uM pretreated for 1 hr followed by LPS stimulation and measured after 24 hrs by Griess reagent based assay; format: functional, cell-based
Procedure, shortened: (§1)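 RAW264.7 in DMEM/10% FBS with penicillin-streptomycin, 37 °C, 5% CO2; seeded 6×10^4 cells/well, grown 24 h, pretreated 1 h with test agent (10 µM screen; 10, 5, 2.5, 1.25, 0.625 µM for concentration series), then LPS 0.5 µg/mL for 24 h. Supernatant nitrite measured with Griess reagent.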

RAW264.7 [2] = experiment: Cytotoxicity against LPS-stimulated mouse RAW264.7 cells at 20 uM pretreated for 1 hr followed by LPS stimulation and measured after 24 hrs by MTT assay; conditions: raw264.7, 24 h
RAW264.7 [3] = experiment: Antiinflammatory activity in mouse RAW264.7 cells assessed as reduction in LPS-induced TLR4 protein expression pretreated for 1 hr followed by LPS stimulation and measured after 30 mins by Western blot analysis; format: functional, cell-based
Mus musculus [4] = experiment: Antiinflammatory activity in C57/BL6 mouse ALI model assessed as reduction in LPS-induced destruction of alveolar structure at 10 to 20 mg/kg, ip pretreated for 30 mins followed by LPS challenge and measured after 48 hrs by H and E staining based histopathological analysis; format: functional, organism-based
Procedure, shortened: (§2)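 Male C57BL/6 mice, 18~22 g, acclimatized one week; 40 randomly split into control, LPS, and two LPS groups pretreated i.p. (10 or 20 mg/kg) 30 min before LPS (methods: 20 mg/kg tail vein; legend: 5 mg/kg intratracheal). Saline i.p. to controls. Sacrificed 48 h after LPS; read-outs lung MPO, body weight, upper right lobe wet/dry ratio (dried at 60 °C until constant), H&E on paraformaldehyde-fixed paraffin sections.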

Mus musculus [5] = experiment: Antiinflammatory activity in C57/BL6 mouse ALI model assessed as reduction in LPS-induced lung edema at 10 to 20 mg/kg, ip pretreated for 30 mins followed by LPS challenge and measured after 48 hrs by H and E staining based histopathological analysis; format: functional, organism-based; procedure, shortened: as §2
RAW264.7 [6] = experiment: Inhibition of LPS-stimulated NFkappaB activation in mouse RAW264.7 cells assessed as reduction in LPS-induced IkappaB degradation at 0.5 to 2 uM pretreated for 1 hr followed by LPS stimulation and measured after 30 mins by Western blot analysis; format: cell-based
Procedure, shortened: (§3)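 RAW264.7 seeded 3×10^5 cells/well, 24 h; pretreated 1 h at 0.5, 1 or 2 µM, then LPS 0.5 µg/mL for 30 min. RIPA lysates (PMSF, phosphatase inhibitors) on 12% SDS-PAGE, PVDF; primary antibodies overnight 4 °C, HRP secondary 1:5000. Probed phospho/total ERK, JNK, p38, p-IκB, IκB, p-p65, p65, β-actin; three independent experiments.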

RAW264.7 [7] = experiment: Antiinflammatory activity in mouse RAW264.7 cells assessed as reduction in LPS-induced IL-6 production pretreated for 1 hr followed by LPS stimulation and measured after 24 hrs by ELISA; format: functional, cell-based
Procedure, shortened: (§4)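 RAW264.7 seeded 6×10^4 cells/well, cultured 24 h; 1 h pretreatment at 10, 5, 2.5, 1.25 or 0.625 µM, then LPS 0.5 µg/mL for 24 h. IL-6 and TNF-α in conditioned medium quantified by ELISA.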

Mus musculus [8] = experiment: Protection against LPS-induced acute lung injury in C57/BL6 mouse assessed as survival rate at 20 mg/kg, ip pretreated for 30 mins followed by LPS challenge and measured after 48 hrs (reference value: 10%); format: functional
[9] = Toxicity in C57/BL6 mouse ALI model assessed as mortality at 20 mg/kg, ip; format: organism-based; conditions: in vivo
Procedure, shortened: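 Mice were given the compound at 20 mg/kg ip as solutions, with no LPS challenge. They were observed against an untreated control group, and lung sections were then stained with H&E to look for inflammation, hemorrhage, edema and alveolar damage.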

[10] = Toxicity in C57/BL6 mouse ALI model assessed as induction of lung edema at 20 mg/kg, ip measured after 48 hrs by H and E staining based histopathological analysis; format: organism-based; conditions: in vivo
Procedure, shortened: (§5)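 Mice given 20 mg/kg i.p. without LPS, compared with controls; lung sections stained with hematoxylin and eosin for edema, hemorrhage, inflammatory cell infiltration and alveolar structure.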

[11] = Toxicity in C57/BL6 mouse ALI model assessed as induction of pro-inflammatory alterations at 20 mg/kg, ip measured after 48 hrs by H and E staining based histopathological analysis; format: organism-based; conditions: in vivo; procedure, shortened: as §5
RAW264.7 [12] = experiment: Antiinflammatory activity in mouse RAW264.7 cells assessed as reduction in LPS-induced NO production pretreated for 1 hr followed by LPS stimulation and measured after 24 hrs by Griess reagent based assay; format: functional, cell-based; procedure, shortened: as §1
Mus musculus [13] = experiment: Effect on LPS-induced body weight loss in C57/BL6 mouse at 10 to 20 mg/kg, ip pretreated for 30 mins followed by LPS challenge; format: functional, organism-based; procedure, shortened: as §2
[14] = Toxicity in C57/BL6 mouse ALI model assessed as induction of alveolar hemorrhage at 20 mg/kg, ip measured after 48 hrs by H and E staining based histopathological analysis; format: organism-based; conditions: in vivo; procedure, shortened: as §5
RAW264.7 [15] = experiment: Inhibition of LPS-stimulated NFkappaB activation in mouse RAW264.7 cells assessed as reduction in IkappaB phosphorylation at 0.5 to 2 uM pretreated for 1 hr followed by LPS stimulation and measured after 30 mins by Western blot analysis; format: cell-based; procedure, shortened: as §3
[16] = Toxicity in C57/BL6 mouse ALI model assessed as induction of destruction of alveolar structure at 20 mg/kg, ip measured after 48 hrs by H and E staining based histopathological analysis; format: organism-based; conditions: in vivo; procedure, shortened: as §5
RAW264.7 [17] = experiment: Antiinflammatory activity in mouse RAW264.7 cells assessed as reduction in LPS-induced TNF alpha production pretreated for 1 hr followed by LPS stimulation and measured after 24 hrs by ELISA; format: functional, cell-based; procedure, shortened: as §4
Mus musculus [18] = experiment: Antiinflammatory activity in C57/BL6 mouse ALI model assessed as reduction in LPS-induced pro-inflammatory alterations at 10 to 20 mg/kg, ip pretreated for 30 mins followed by LPS challenge and measured after 48 hrs by H and E staining based histopathological analysis; format: functional, organism-based; procedure, shortened: as §2
[19] = Toxicity in C57/BL6 mouse ALI model assessed as induction of inflammatory cell infiltration at 20 mg/kg, ip measured after 48 hrs by H and E staining based histopathological analysis; format: organism-based; conditions: in vivo; procedure, shortened: as §5
Mus musculus [20] = experiment: Antiinflammatory activity in C57/BL6 mouse ALI model assessed as reduction in LPS-induced pulmonary edema by measuring lung wet/dry weight ratio at 10 to 20 mg/kg, ip pretreated for 30 mins followed by LPS challenge and measured after 48 hrs; format: functional, organism-based; procedure, shortened: as §2
Mus musculus [21] = experiment: Antiinflammatory activity in C57/BL6 mouse ALI model assessed as reduction in LPS-induced MPO level in lungs tissue at 10 to 20 mg/kg, ip pretreated for 30 mins followed by LPS challenge and measured after 48 hrs; format: functional, organism-based; procedure, shortened: as §2
Mus musculus [22] = experiment: Antiinflammatory activity in C57/BL6 mouse ALI model assessed as reduction in LPS-induced alveolar hemorrhage at 10 to 20 mg/kg, ip pretreated for 30 mins followed by LPS challenge and measured after 48 hrs by H and E staining based histopathological analysis; format: functional, organism-based; procedure, shortened: as §2
RAW264.7 [23] = experiment: Effect on total ERK expression level in LPS-induced mouse RAW264.7 cells pretreated for 1 hr followed by LPS stimulation and measured after 30 mins by Western blot analysis; format: ADME, cell-based; conditions: raw264.7, 0.5 h; procedure, shortened: as §3
RAW264.7 [24] = experiment: Antiinflammatory activity in mouse RAW264.7 cells assessed as reduction in LPS-induced iNOS protein expression pretreated for 1 hr followed by LPS stimulation and measured after 24 hrs by Western blot analysis; format: functional, cell-based
Procedure, shortened: (§6)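 Western blot in RAW264.7: 1 h pretreatment at 0.5–2 µM, LPS 0.5 µg/mL for 24 h; lysis in RIPA with PMSF and phosphatase inhibitors on ice 30 min, 12% SDS-PAGE, PVDF, primary antibodies overnight at 4 °C, HRP secondary 1:5000 1 h at room temperature; iNOS and COX-2 against β-actin; three separate experiments.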

RAW264.7 [25] = experiment: Antiinflammatory activity in mouse RAW264.7 cells assessed as reduction in LPS-induced COX2 protein expression pretreated for 1 hr followed by LPS stimulation and measured after 24 hrs by Western blot analysis; format: functional, cell-based; procedure, shortened: as §6
RAW264.7 [26] = experiment: Effect on total JNK protein expression level in LPS-induced mouse RAW264.7 cells pretreated for 1 hr followed by LPS stimulation and measured after 30 mins by Western blot analysis; format: ADME, cell-based; conditions: raw264.7, 0.5 h; procedure, shortened: as §3
RAW264.7 [27] = experiment: Effect on total p38 expression level in LPS-induced mouse RAW264.7 cells pretreated for 1 hr followed by LPS stimulation and measured after 30 mins by Western blot analysis; format: ADME, cell-based; conditions: raw264.7, 0.5 h; procedure, shortened: as §3
Mus musculus [28] = experiment: Antiinflammatory activity in C57/BL6 mouse ALI model assessed as reduction in LPS-induced inflammatory cell infiltration at 10 to 20 mg/kg, ip pretreated for 30 mins followed by LPS challenge and measured after 48 hrs by H and E staining based histopathological analysis; format: functional, organism-based; procedure, shortened: as §2
Mus musculus [29] = experiment: Protection against LPS-induced acute lung injury in C57/BL6 mouse assessed as survival rate at 10 to 20 mg/kg, ip pretreated for 30 mins followed by LPS challenge and measured at 24 hrs (reference value: 60%); format: functional
RAW264.7 [30] = experiment: Inhibition of LPS-stimulated NFkappaB activation in mouse RAW264.7 cells assessed as reduction in p65 phosphorylation at 0.5 to 2 uM pretreated for 1 hr followed by LPS stimulation and measured after 30 mins by Western blot analysis; format: cell-based; procedure, shortened: as §3
RAW264.7 [31] = experiment: Inhibition of LPS-induced JNK phosphorylation in mouse RAW264.7 cells pretreated for 1 hr followed by LPS stimulation by Western blot analysis; format: cell-based; procedure, shortened: as §3

Oc1ccc(/C=C/c2cc(O)cc(O)c2)cc1
inhibition (RAW264.7 [1]): Active

CCOc1ccc(/C=C/c2cc(OC)cc(OC)c2-c2oc3ccc(OC)cc3c(=O)c2O)cc1
Activity (RAW264.7 [2]): Non-Toxic

COc1ccc(/C=C/c2cc(OC)cc(OC)c2-c2cc(=O)c3cc(OC)ccc3o2)cc1
inhibition (RAW264.7 [1]): Active

COc1ccc(/C=C/c2cc(OC)cc(OC)c2-c2oc3cc(C)ccc3c(=O)c2O)cc1
Activity (RAW264.7 [2]): Non-Toxic

CCOc1ccc(/C=C/c2cc(OC)cc(OC)c2-c2oc3ccccc3c(=O)c2O)cc1
inhibition (RAW264.7 [1]): Active

COc1ccc(/C=C/c2cc(OC)cc(OC)c2-c2oc3ccc(F)cc3c(=O)c2O)cc1
Activity (RAW264.7 [3]): Dose-dependent effect
Activity (Mus musculus [4]): Active
Activity (Mus musculus [5]): Active
inhibition (RAW264.7 [6]): Active
Activity (RAW264.7 [7]): Dose-dependent effect
IC50 (RAW264.7 [7]): 1120 nM
Activity (Mus musculus [8]): 50%
inhibition (RAW264.7 [1]): Active
Activity [9]: Non-Toxic
Activity [10]: Non-Toxic
Activity [11]: Non-Toxic
Activity (RAW264.7 [12]): Dose-dependent effect
IC50 (RAW264.7 [12]): 1350 nM
Activity (Mus musculus [13]): inactive
Activity [14]: Non-Toxic
inhibition (RAW264.7 [15]): Active
Activity [16]: Non-Toxic
Activity (RAW264.7 [17]): Dose-dependent effect
IC50 (RAW264.7 [17]): 1920 nM
Activity (Mus musculus [18]): Active
Activity [19]: Non-Toxic
Activity (Mus musculus [20]): Active
Activity (Mus musculus [21]): Active
Activity (Mus musculus [22]): Active
Activity (RAW264.7 [23]): Non-Toxic
Activity (RAW264.7 [24]): Dose-dependent effect
Activity (RAW264.7 [25]): Dose-dependent effect
Activity (RAW264.7 [26]): Non-Toxic
Activity (RAW264.7 [27]): Non-Toxic
Activity (Mus musculus [28]): Active
Activity (Mus musculus [29]): 90%
inhibition (RAW264.7 [30]): Active
inhibition (RAW264.7 [31]): inactive

COc1ccc(/C=C/c2cc(OC)cc(OC)c2-c2oc3ccc(Br)cc3c(=O)c2O)cc1
inhibition (RAW264.7 [1]): Active
